Results published in article PMC5697680 (Clinical Pharmacology in Drug Development, 2017).

How the values were obtained:
[1] = cited from earlier work
[2] = tested on: OCT2/MATE renal transporter; settings: results in increased exposure to OCT2 substrates such as metformin; cited from earlier work
[3] = Tolerability assessment; type: in vivo, healthy adults
Procedure, shortened: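 Healthy adults (18-65 years) got five single oral 20 mg doses of test compound (granule suspension or dispersible tablet in low- or high-mineral water, immediate or after 30-minute hold). Dosing followed a Latin square, fasted in the morning, with at least 7 days' washout. AEs and SAEs were recorded from first dose to follow-up at least 7 days post-dose, along with labs, vital signs, ECG and physical exams. Results were summarized as subject numbers and percentages.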

SMILES: C[C@@H]1CCO[C@H]2Cn3cc(C(=O)NCc4ccc(F)cc4F)c(=O)c(O)c3C(=O)N12 [DTG, Dolutegravir]
- reduction of DTG exposure by magnesium‐ and aluminum‐containing antacid ([1]; concomitant administration): 70%
- reduction of DTG plasma exposure by calcium supplement ([1]; fasting conditions): 39%
- reduction of DTG plasma exposure by iron supplement ([1]; fasting conditions): 54%
- effect on OCT2/MATE renal transporter [2]: inhibition
- AEs reported, number of subjects ([3]; 15 participants, all five single 20 mg treatments): 9 subjects
- SAEs, AEs leading to withdrawal, or deaths ([3]; 15 participants, all treatments): No SAEs
- drug‐related AEs (nausea, mild), number of subjects ([3]; two reports of nausea in one subject, resolved on the same day): 1 n
